A selection: hits, their analogues and other compounds. The true share with any hit is near 1.6%.
VLA-4 inh – inhibition in a human VLA-4 binding assay | AID 2557 | inhibition, % (about 7 µM as worked out from the volumes in the protocol) | P13612 | VLA-4 expressing cells, ligand binding flow cytometry | actives 0.2% (n = 330,000); in the data active means inhibition above about 50%
NR2E3 ag-1 – activates human NR2E3 receptor; actives 0.35% (n = 360,000); Q9Y5X4; inhibition of corepressor binding, % at 3.98 µM; AID 602229; CHO-S Gal4-NCOR/VP16-NR2E3 two-hybrid, luciferase;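 active means inhibition above the mean of all tested compounds plus 3 SD, cut at about 70% in these data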;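 further: 0% = DMSO with NR2E3 transfected cells and 100% = cells lacking NR2E3 construct; higher means lower luciferase signal from less NR2E3 corepressor binding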
Target sequence (Q9Y5X4 whole entry, looked up, the tested form may be a part): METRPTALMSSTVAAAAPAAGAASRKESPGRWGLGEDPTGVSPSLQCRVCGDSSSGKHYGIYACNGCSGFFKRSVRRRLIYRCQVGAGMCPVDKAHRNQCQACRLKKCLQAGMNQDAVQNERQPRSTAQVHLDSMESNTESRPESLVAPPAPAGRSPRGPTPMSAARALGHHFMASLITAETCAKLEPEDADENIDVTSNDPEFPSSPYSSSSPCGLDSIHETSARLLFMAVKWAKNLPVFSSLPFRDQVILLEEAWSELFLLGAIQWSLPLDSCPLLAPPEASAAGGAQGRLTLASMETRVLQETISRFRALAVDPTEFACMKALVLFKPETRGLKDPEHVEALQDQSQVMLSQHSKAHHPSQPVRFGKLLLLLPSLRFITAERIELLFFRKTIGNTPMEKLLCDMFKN
NR2E3 ag-2 – NR2E3 (human) agonism; Q9Y5X4; GST-NR2E3/biotin-RetCOR TR-FRET, 1536-well; inhibition of corepressor binding, % at 4.78 µM; actives 0.12% (n = 320,000); AID 2300;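 active means percent inhibition above the cutoff of mean plus 3 SD of all tested compounds, set per screening campaign, cut at about 20% in these data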;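 further: 0% = DMSO wells and 100% = biotin wells as full block of FRET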
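System: GST-NR2E3 and biotin-RetCOR proteins; probe or stimulus: 7 nM biotin-RetCOR; doses: compound at 4.8 µM, single dose; schedule: Compound–protein incubation for 5 h at 4 °C; detection: time-resolved FRET; read-out: percent inhibition; controls: biotin wells as high control, 0.6% DMSO wells as low control; format: 1536-well plates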
NR1D1 modulator – modulates human Rev-erb alpha binding to DNA | activity, % at 10 µM | P20393 | actives 0.79% (n = 370,000) | Rev-erbα–FITC-DNA binding, fluorescence polarization, 90 min | AID 1259318;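 active means activity above about 14%, limit read from the data; passing the limit was not always enough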;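 further: 0% = DMSO wells with 35 nM protein and 100% = DMSO wells with 750 nM protein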
PG9 Ab binder – PG9 antibody binding by small molecule; TR-FRET gp120-PG9 antibody binding; inhibition, % at 6.7 µM; actives 0.43% (n = 360,000); in the data active means inhibition above about 8.5%
PG9 binder conf – PG9 antibody binding, confirmed | shares compounds with PG9 Ab binder | TR-FRET PG9 antibody binding, biochemical | inhibition, % at 6.7 µM | actives 90% (n = 1,500) | AID 651571; in the data active means inhibition above about 9%
PGV04 counter – binds control antibody PGV04 in PG9 binder counter-screen | AID 651604 | inhibition, % at 6.7 µM | TR-FRET PGV04 antibody-gp120 binding, biochemical | actives 95% (n = 1,500) | shares compounds with PG9 Ab binder; in the data active means inhibition above about 9.5%
PG9 bind DR – PG9 antibody binding, dose response. TR-FRET PG9 antibody-gp120 binding inhibition. shares compounds with PG9 Ab binder. 95 tested, under 10 active. IC50, µM; in the data active means IC50 below about 10 µM
PGV04 binding DR – binds control antibody PGV04 in PG9 counter-screen; shares compounds with PG9 Ab binder; TR-FRET binding to control antibody PGV04; IC50, µM; actives 20% (n = 95); AID 651937
PG126 DR counter – counter-screen for PG9 binders: binding to control antibody PG126; TR-FRET binding to antibody PG126, counterscreen; actives 20% (n = 95); IC50, µM; AID 651939; shares compounds with PG9 Ab binder
Starred values were filed as active, the others as inactive. Unless noted, no stated cut-off is given here; in the data, active means IC50 below about 9 µM; inactive means the rest.

Screening CC(=O)c1cccc(NC(=O)CSc2nnc(-c3ccc(S(=O)(=O)N4CCCC4)cc3)o2)c1 returned VLA-4 inh 8.5, NR2E3 ag-1 -6.5, NR2E3 ag-2 1.1, NR1D1 modulator 8.4, PG9 Ab binder 31.1*, PG9 binder conf 36.6* and PGV04 counter 45.8*.
`CCOc1cc(C2C(C#N)=C(N)SC(N)=C2C#N)ccc1OCCN1CCOCC1` gave VLA-4 inh 4.3, NR2E3 ag-1 13.3, NR2E3 ag-2 4.1, NR1D1 modulator 4.6, PG9 Ab binder 13.1*, PG9 binder conf 14.9* and PGV04 counter 20.9*.
Screening Cc1ccc(-c2nc3cccnc3s2)cc1NS(C)(=O)=O returned VLA-4 inh -13.1, NR2E3 ag-1 -53.5, NR2E3 ag-2 0.5, NR1D1 modulator 0.3, PG9 Ab binder 9.2*, PG9 binder conf 29.3* and PGV04 counter 34.2*.
NC(=O)C1CCN(c2ccc(S(=O)(=O)N3CCC(Cc4ccccc4)CC3)cn2)CC1 was read as VLA-4 inh -1.3, NR2E3 ag-1 -20.9, NR2E3 ag-2 1.1, NR1D1 modulator 1.1, PG9 Ab binder 14.3*, PG9 binder conf 24.2* and PGV04 counter 34.3*.
Screening CCN=C1S/C(=C\c2ccc(N3CCOCC3)cc2C)C(=O)N1CC returned VLA-4 inh 0.9, NR2E3 ag-1 9.4, NR2E3 ag-2 0.5, NR1D1 modulator 0.4 and PG9 Ab binder -1.6.
`O=C(COc1ccccc1)Nc1ccc(-c2nnc(-c3ccco3)o2)cc1` gave VLA-4 inh 0.9, NR2E3 ag-1 -40.5, NR2E3 ag-2 -1.9, NR1D1 modulator 6.3, PG9 Ab binder 70.2*, PG9 binder conf 54.5* and PGV04 counter 72.2*.
COc1cc(CC(=O)Nc2sc3c(c2C(N)=O)CCCC3)cc(OC)c1OC was read as VLA-4 inh 0.9, NR2E3 ag-1 12.6, NR2E3 ag-2 1.6, NR1D1 modulator 14.1, PG9 Ab binder 9.3*, PG9 binder conf 16.9* and PGV04 counter 23.3*.
O=C(Cn1c2ccccc2c(=O)c2cc([N+](=O)[O-])ccc21)Nc1ccccc1Cl was read as VLA-4 inh -10.0, NR2E3 ag-1 -48.6, NR2E3 ag-2 -3.5, NR1D1 modulator 9.5, PG9 Ab binder 11.9*, PG9 binder conf 16.0* and PGV04 counter 18.2*.
NC(=O)c1cc[n+](CC2=C(C(=O)O)N3C(=O)[C@H](NC(=O)C(c4ccccc4)S(=O)(=O)[O-])C3SC2)cc1 (stereo partly drawn) was read as NR1D1 modulator 2.8.
Screening CC1=C(C)C(=O)C(CCCCC#CCCCC#CCO)=C(C)C1=O returned VLA-4 inh 7.4, NR2E3 ag-1 -9.4 and NR2E3 ag-2 -0.2.
`CC(=O)c1cccc(NC(=O)c2cccc(N3C(=O)c4ccccc4C3=O)c2)c1` gave VLA-4 inh 1.8, NR2E3 ag-1 -8.6, NR2E3 ag-2 4.0, NR1D1 modulator -10.4, PG9 Ab binder 21.7*, PG9 binder conf 25.5*, PGV04 counter 22.2*, PG9 bind DR inactive, PGV04 binding DR inactive and PG126 DR counter inactive.
For Cc1ccc(-n2c(SCC(=O)Nc3ccc(Oc4ccccc4)cc3)nnc2-c2ccco2)cc1 the results were NR1D1 modulator -5.0.
Screening COc1ccc(C(=O)Nc2ccc(Oc3ncnc4sc(-c5ccccc5)cc34)cc2)cc1OC returned VLA-4 inh 13.4, NR2E3 ag-1 -19.1, NR2E3 ag-2 -5.7, NR1D1 modulator 19.6 and PG9 Ab binder -0.6.
Screening COc1ccc(C(=O)O/N=C(\N)c2ccccc2)cc1 returned VLA-4 inh -3.6, NR2E3 ag-1 -153.3, NR2E3 ag-2 -4.0, NR1D1 modulator -0.1 and PG9 Ab binder -0.8.
O=C(Nc1cccc(-c2ccc(N3CCCCC3)nn2)c1)c1ccco1 was read as VLA-4 inh -2.9, NR2E3 ag-1 -77.5, NR2E3 ag-2 2.0, NR1D1 modulator -10.2 and PG9 Ab binder -0.6.
For COc1ccc(C2CCCN2C(=O)Nc2ccccc2)cc1OC (stereo not drawn) the results were VLA-4 inh 37.5, NR2E3 ag-1 -28.1, NR2E3 ag-2 2.8, NR1D1 modulator -0.3, PG9 Ab binder 12.9*, PG9 binder conf 5.1 and PGV04 counter 6.6.
`COC(=O)c1ccc2ccn(CC(=O)NC3CCCCC3)c2c1` gave VLA-4 inh 0.3, NR2E3 ag-1 -18.6, NR2E3 ag-2 0.7, NR1D1 modulator 7.8, PG9 Ab binder 16.1*, PG9 binder conf 19.6* and PGV04 counter 31.6*.
For CCC(=O)Nc1nnc(-c2cccs2)s1 the results were VLA-4 inh 19.6, NR2E3 ag-1 -32.9, NR2E3 ag-2 5.7, NR1D1 modulator -3.8 and PG9 Ab binder -0.9.
CCCCC(=O)N1CCN(C(=O)c2ccc3c(c2)nc(C)n3C2CCCC2)CC1 was read as NR1D1 modulator -8.0.
Screening COc1ccccc1-c1c(C(F)(F)F)oc2cc(OS(C)(=O)=O)ccc2c1=O returned VLA-4 inh 5.8, NR2E3 ag-1 -2.1, NR2E3 ag-2 4.2, NR1D1 modulator -8.2 and PG9 Ab binder -0.4.
For CCC1(C)Cc2ccccc2-c2nc(SC)[nH]c(=O)c21 (stereo not drawn) the results were VLA-4 inh 25.2, NR2E3 ag-1 -25.9, NR2E3 ag-2 0.3, NR1D1 modulator 1.4, PG9 Ab binder 13.1*, PG9 binder conf 9.4*, PGV04 counter 8.6, PG9 bind DR >67.1, PGV04 binding DR >67.1 and PG126 DR counter >67.1.
O=C(Nc1nccs1)c1ccc(COc2ccccc2)o1 was read as VLA-4 inh 3.1, NR2E3 ag-1 -79.7, NR2E3 ag-2 -0.5, NR1D1 modulator 8.3, PG9 Ab binder 9.3*, PG9 binder conf 12.8* and PGV04 counter 20.4*.
C=CCn1c(C)cc(C(=O)CSc2nc3ccccc3c(=O)[nH]2)c1C was read as VLA-4 inh -4.3, NR2E3 ag-1 -54.6, NR2E3 ag-2 2.6, NR1D1 modulator 1.1 and PG9 Ab binder -0.7.
Cc1onc(-c2ccccc2)c1C(=O)Nc1cccc2nsnc12 was read as VLA-4 inh 2.8, NR2E3 ag-1 -39.1, NR2E3 ag-2 -2.1, NR1D1 modulator 16.4, PG9 Ab binder 65.6*, PG9 binder conf 72.3* and PGV04 counter 81.3*.

Screening data (PubChem)
